pIC50, pKi: −log10 of the molar value.
Tests used:
[1] = target: T1, Neuronal acetylcholine receptor; alpha4/beta2 (Rattus norvegicus, UniProt P09483+P12390); assay: Inhibition of [3H]nicotine binding to Nicotinic acetylcholine receptor alpha4-beta2 in rat brain membranes; NA= Not active; assay type: cell membranes
Outline: (§1)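 Rat whole brain minus cortex and cerebellum, homogenized in HEPES buffer (pH 7.5), washed by repeated 25,000g spins with one 37 °C 10-min incubation, stored at −70 °C. Membranes ([…]) incubated 60 min at room temperature with 3 nM radioligand plus analogue ([…]) in HEPES assay buffer with 50 mM Tris. Nonspecific binding defined with […] MLA, respectively. PEI-soaked GF/B filtration. Four independent experiments.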

Rattus norvegicus [2] = species: Rattus norvegicus; assay: Inhibitory activity against nAChR mediated nicotine-evoked [3H]DA overflow using rat striatal slices; Not determined; assay type: functional, organism-based
Outline: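 Rat striatal slices (4–6 mg) preincubated 60 min in oxygenated Krebs' buffer, pH 7.4, at 34 °C, […] [³H]DA (final) over the last 30 min. Slices then superfused at 1 mL/min, 34 °C, with nomifensine and pargyline present. Fractional release normalized to slice total tritium. Intrinsic and inhibitory activity measured on slices from the same rat. Means of 3–6 experiments.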

[3] = target: Neuronal acetylcholine receptor subunit alpha-7 (Rattus norvegicus, UniProt Q05941); assay: Inhibition of [3H]-MLA binding to Nicotinic acetylcholine receptor alpha-7 in rat brain membranes; NA= Not active; assay type: cell membranes; outline: as §1
Neuronal acetylcholine receptor subunit alpha-7, sequence (Q05941 whole entry): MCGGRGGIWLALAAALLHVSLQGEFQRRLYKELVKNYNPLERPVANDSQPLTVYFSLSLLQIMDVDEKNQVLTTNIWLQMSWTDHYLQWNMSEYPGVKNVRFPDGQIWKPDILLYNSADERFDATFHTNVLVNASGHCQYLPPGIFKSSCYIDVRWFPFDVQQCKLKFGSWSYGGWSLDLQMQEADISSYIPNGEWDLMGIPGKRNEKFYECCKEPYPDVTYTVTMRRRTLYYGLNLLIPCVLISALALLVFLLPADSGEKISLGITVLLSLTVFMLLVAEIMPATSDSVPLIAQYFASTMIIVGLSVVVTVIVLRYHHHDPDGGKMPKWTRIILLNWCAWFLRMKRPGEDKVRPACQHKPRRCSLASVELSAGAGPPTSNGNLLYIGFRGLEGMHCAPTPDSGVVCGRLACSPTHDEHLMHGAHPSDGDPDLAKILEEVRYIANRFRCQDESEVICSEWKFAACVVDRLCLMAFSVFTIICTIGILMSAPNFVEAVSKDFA

Rattus norvegicus [4] = species: Rattus norvegicus; assay: Inhibitory activity against nAChR mediated nicotine-evoked [3H]DA overflow using rat striatal slices; assay type: functional, organism-based
Outline: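 Rat striatal slices preincubated in oxygenated Krebs' buffer (pH 7.4) at 34 °C, loaded with [³H]DA during the last 30 min of the 60-min incubation. Slices then superfused at 34 °C with buffer containing nomifensine and pargyline. Nicotine-evoked overflow was normalized to slice tritium content, using a repeated-measures design.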

[5] = target: T1, Neuronal acetylcholine receptor; alpha4/beta2; assay: Inhibition of [3H]nicotine binding to Nicotinic acetylcholine receptor alpha4-beta2 in rat brain membranes; assay type: cell membranes
Outline: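 Rat whole-brain membranes (cortex and cerebellum removed), washed by repeated centrifugation and stored at −70 °C. Incubated with 3 nM [³H]nicotine and a range of analogue concentrations in pH 7.5 HEPES-based buffer with Tris, 60 min at room temperature. Nonspecific binding defined with nicotine. Filtration on PEI-soaked GF/B filters, scintillation counting. Ki is the mean of four independent experiments with standard error.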

T1 sequence (P09483 whole entry): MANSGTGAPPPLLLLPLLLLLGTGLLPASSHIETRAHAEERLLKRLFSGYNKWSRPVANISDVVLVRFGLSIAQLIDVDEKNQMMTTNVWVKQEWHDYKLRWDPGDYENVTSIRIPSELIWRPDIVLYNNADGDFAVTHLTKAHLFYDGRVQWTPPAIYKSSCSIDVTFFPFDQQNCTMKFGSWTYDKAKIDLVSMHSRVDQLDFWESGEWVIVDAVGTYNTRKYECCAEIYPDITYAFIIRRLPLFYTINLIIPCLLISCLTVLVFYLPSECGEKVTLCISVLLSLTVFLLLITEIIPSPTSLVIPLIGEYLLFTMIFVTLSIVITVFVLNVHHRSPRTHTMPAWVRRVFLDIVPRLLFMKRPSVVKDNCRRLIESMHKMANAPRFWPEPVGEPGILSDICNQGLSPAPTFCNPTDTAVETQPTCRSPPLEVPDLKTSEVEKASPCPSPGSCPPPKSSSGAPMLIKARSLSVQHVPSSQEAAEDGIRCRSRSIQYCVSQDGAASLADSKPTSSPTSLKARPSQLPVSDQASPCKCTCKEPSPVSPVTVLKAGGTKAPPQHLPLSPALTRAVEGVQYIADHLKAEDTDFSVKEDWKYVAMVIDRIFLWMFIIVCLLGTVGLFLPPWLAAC
T1 sequence (P12390 whole entry): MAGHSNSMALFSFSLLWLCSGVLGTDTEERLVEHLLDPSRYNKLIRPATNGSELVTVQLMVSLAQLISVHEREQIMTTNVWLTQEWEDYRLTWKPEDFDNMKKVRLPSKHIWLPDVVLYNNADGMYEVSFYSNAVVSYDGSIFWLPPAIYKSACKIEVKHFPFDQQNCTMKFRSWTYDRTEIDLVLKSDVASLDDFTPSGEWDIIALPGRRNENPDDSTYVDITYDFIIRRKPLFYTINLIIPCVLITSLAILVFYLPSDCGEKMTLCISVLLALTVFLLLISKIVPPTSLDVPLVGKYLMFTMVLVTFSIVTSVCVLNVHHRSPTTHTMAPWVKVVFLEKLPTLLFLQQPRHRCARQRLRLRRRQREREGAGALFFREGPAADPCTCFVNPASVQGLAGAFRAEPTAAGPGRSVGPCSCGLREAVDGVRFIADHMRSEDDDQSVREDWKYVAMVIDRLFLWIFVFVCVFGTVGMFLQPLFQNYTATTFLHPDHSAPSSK

Structure (SMILES) | Ki [1] | pIC50 (Rattus norvegicus [2]) | Ki [3] | pIC50 (Rattus norvegicus [4]) | pKi [5]
Cc1ccc[n+](CCCCCCCCCC[n+]2cccc(C)c2)c1.[I-].[I-] | Not Active |  | Not Active | 7.52 | 
Cc1ccc[n+](CCCCCC[n+]2cccc(C)c2)c1.[I-].[I-] | Not Active |  | Not Active | 5.78 | 
Cc1ccc[n+](CCCCCCCCCCCC[n+]2cccc(C)c2)c1.[Br-].[Br-] |  |  | Not Active | 8.30 | 
Cc1ccc[n+](CCCCCCCCCCC[n+]2cccc(C)c2)c1.[Br-].[Br-] |  |  | Not Active | 6.21 | 
CCCCCCCCCC[n+]1cccc(C)c1.[I-] |  |  | Not Active | 6.52 | 4.59

Continued, in another order:

Ki [1] | pIC50 (Rattus norvegicus [2]) | Ki [3] | Structure (SMILES) | pIC50 (Rattus norvegicus [4]) | pKi [5]
Not Active | 8.00 | Not Active | Cc1ccc[n+](CCCCCCCC[n+]2cccc(C)c2)c1.[I-].[I-] |  | 
Not Active |  | Not Active | CCCCCCCC[n+]1cccc(C)c1.[I-] | 6.00 | 
Not Active |  | Not Active | CCCCCCCCCCCC[n+]1cccc(C)c1.[I-] | 7.52 | 
Not Active |  | Not Active | CCCCCCCCCCC[n+]1cccc(C)c1.[I-] |  | 
 |  | Not Active | Cc1ccc[n+](CCCCCCCCC[n+]2cccc(C)c2)c1.[Br-].[Br-] |  | 
 |  | Not Active | CCCCCCCCC[n+]1cccc(C)c1.[I-] |  | 4.21
